Assay outcomes as filed in PubChem.
PERK inh: human PERK inhibition, primary cell-based screen; Q9NZJ5; CHO PERK-DD fusion, SEAP luminescence translation reporter; inhibition, % at 5.6 µM; actives 0.17% (n = 220,000); AID 1416;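 active = inhibition above the mean inhibition of all tested compounds plus 3 SD, set separately per screening campaign, cut at about 2.9% in these data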;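 also: PERK kinase domain activated by AP20187 dimerizer at 100 nM; 0% = DMSO with dimerizer and 100% = rapamycin at 8.4 µM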
14-3-3 Bad inh: disrupts binding of bovine 14-3-3 zeta to phospho-Bad peptide; P63103; TR-FRET 14-3-3zeta/Dy647-pBad peptide displacement, 1 h; inhibition, % at 21.7 µM; actives 0.71% (n = 220,000); AID 781;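 active = inhibition above about 70%, limit read from the data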;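 also: 0% = full 14-3-3 plus peptide FRET controls and 100% = background without 14-3-3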
Target sequence (P63103 whole entry, looked up): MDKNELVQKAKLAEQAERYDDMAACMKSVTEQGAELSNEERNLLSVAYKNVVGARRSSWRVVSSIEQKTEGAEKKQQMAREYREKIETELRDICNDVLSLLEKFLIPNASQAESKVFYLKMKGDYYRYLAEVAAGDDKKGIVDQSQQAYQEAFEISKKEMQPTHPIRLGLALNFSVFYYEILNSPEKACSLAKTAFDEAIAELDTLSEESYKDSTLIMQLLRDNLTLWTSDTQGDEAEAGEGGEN
Hck Nef HTS: blocks Nef-activated human Hck kinase | Recombinant Hck-YEEI plus Nef, Z-Lyte FRET kinase assay | AID 463187 | inhibition, % at 20 µM | P08631 | actives 0.68% (n = 220,000);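 active = Hck-Nef kinase inhibition above about 50%, limit read from the data; inactive = inhibition below that limit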;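 also: 0% = DMSO with Hck plus Nef and 100% = Hck alone without Nef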
p97 ATPase inh: blocks human p97 ATPase activity; P55072; inhibition, % at 8 µM; actives 0.42% (n = 220,000); recombinant p97 ATPase, Kinase-Glo ATP luminescence, 3 h; in the data active = inhibition above about 15%;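 also: 0% = DMSO vehicle and 100% = wells lacking enzyme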
eIF4E-4G inh: eIF4E/eIF4G interaction inhibition in translation initiation. P63073+Q04637. TR-FRET eIF4E-eIF4GI(517-606) binding, 2 h. inhibition, % at 21.7 µM. actives 0.37% (n = 220,000);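 active = inhibition above about 30%, limit read from the data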;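 also: 0% = full FRET control wells and 100% = background wells lacking eIF4GI fragment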
Biofilm kill mix: mixture kills Candida albicans biofilm cells | C. albicans biofilm persisters + clotrimazole, fluorescence viability; primary screen in compound mixtures of four per well | AID 1242 | actives 0.02% (n = 120,000) | inhibition, % at 7.6 µM;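 active = inhibition above 30.3% in the primary screen of four-compound pools, then above 30% when the compound was retested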;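 also: compounds exposed to preformed 24 h biofilms for 48 h; 0% = untreated biofilm control and 100% = clotrimazole plus chlorhexidine kill blank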
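Incubation: 24 h biofilm formation, then 48 h compound exposure, 37 °C | Material: C. albicans biofilms | Buffer or medium: RPMI/MOPS medium, pH 7.0 | Measured by: 2-h Alamar Blue fluorescence, 535/590 nm excitation/emission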
Starred values were filed as active, the others as inactive; . = no result shown; + = active, no number; ! = a repeat was not active; [ ] = another dose, or the depositor's remark. Sampled rows, rich in hits. Any-hit rate of the full collection: about 2.2%.

SMILES | PERK inh | 14-3-3 Bad inh | Hck Nef HTS | p97 ATPase inh | eIF4E-4G inh | Biofilm kill mix
O=C(O)C1=C(C(=O)Nc2cc(C(F)(F)F)ccc2Cl)CCCC1 | 0 | 4 | 19 | 7 | 0 | 15
O=C(O)c1cccc(-n2cccc2C=C2C(=O)c3ccccc3C2=O)c1 | 1 | 1 | 4 | 9 | 3 | 3
CSc1nsc(SC)c1C(=O)O | 1 | 0 | 27 | 2 | 3 | 3
Cc1ccc(-c2cc(N)n(-c3ccc(F)cc3)n2)cc1 | 3.4* | -4 | -7 | 1 | -1 | -27
COc1cc(CC(=O)Nc2ccc3c(c2)CCC3)cc(OC)c1OC | -1 | -8 | -1 | -4 | 60*[fluorescence artefact?] | 14
Cc1[nH]n(-c2ccc(F)cc2)c(=O)c1/C=N/c1sc2c(c1C#N)CCCC2 | 1 | 81* | -1 | -7 | 4 | .
COc1cc(/C=N/NC(=O)Nc2cccc3nsnc23)cc(OC)c1OC | 0 | -12 | 0 | 3 | -4 | .
C=CCn1c(-c2ccoc2)n[nH]c1=S | 1 | -14 | -1 | 5 | 65* | .
Cc1ccccc1NC(=O)CN1C(=O)COc2ccc(Cl)cc21 | -1 | 8 | 3 | 15* | -5 | .
COc1ccccc1OCCCCCc1c(C)n[nH]c1C | 0 | 72* | 0 | -8 | -2 | .
COc1cccc(C(=O)Nc2nnc(-c3ccc(F)cc3)o2)c1 | . | -8 | 28 | . | 95* | 7
O=C1CC(N2CCN(c3ccccc3Cl)CC2)C(=O)N1c1cccc(F)c1 (stereo not drawn) | 1 | -4 | 1 | 3 | 0 | .
COc1cc(/C=C(\C#N)C(=O)NC(C)C)ccc1OCc1ccc(C(=O)O)cc1 | 0 | -11 | 33 | 7 | 0 | 15
CC(=O)Nc1ccc(NC(=O)Cc2sc(-c3cccnc3)nc2-c2ccc(C)cc2)cc1 | 0 | 2 | 33 | 15* | -2 | 23
CCOc1cc(-c2nc3ccccc3s2)ccc1O | -1 | 4 | + | -2 | 4 | 14
O=C(CSc1nnc(-c2ccc(F)cc2)o1)c1ccc2c(c1)OCCO2 | 1 | 0 | 4 | 0 | -15 | .
CC(C)c1cc(NCCCN2CCOCC2)n2c(nc3ccccc32)c1C#N | -1 | 12 | 54* | 6 | -2 | .
Cc1ccc(NC(=S)Nc2cccc(-c3n[nH]c(=S)o3)c2)cc1 | 1 | -7 | -5 | 1 | -1 | 20
CS(=O)(=O)c1cnc(-c2ccccc2)nc1-c1ccc(Cl)c(Cl)c1 | 0 | 73* | 0 | 4 | 6 | 9
COC(=O)c1ccc(C(=O)N2CCCC(CNC(=O)c3ccccc3Cl)C2)cc1 (stereo not drawn) | -1 | -4 | 20 | 4 | 1 | 24
Cc1ccc(/C=C2\SC(=S)N(Cc3ccccc3)C2=O)o1 | 1 | -2 | 1 | 4 | 8 | .
Cc1ccc(-c2nn(CC(=O)NCc3cc(-c4nn(C)c(=O)c5ccccc45)ccc3C)c(=O)c3ccccc23)cc1 | 0 | 72* | -2 | 2 | 26 | .
c1ccc2[nH]c(SN3CCOCC3)nc2c1 | 1 | 13 | -2 | 2 | 44*[fluorescence artefact?] | .
NC(=O)N/N=C/c1c(Sc2nnnn2-c2ccccc2)nc2ccccn2c1=O | 0 | -9 | 3 | 8 | -1 | 23
CCC(c1nnnn1Cc1ccco1)N1CCC(C(N)=O)CC1 (stereo not drawn) | 1 | 57 | 1 | 1 | 8 | .
SMILES | PERK inh | 14-3-3 Bad inh | Hck Nef HTS | p97 ATPase inh | eIF4E-4G inh | Biofilm kill mix
O=c1c2ccccc2sc2nc(C3CCCCC3)n(Cc3ccco3)c(=O)c12 | -1 | 73* | 31 | 7 | -71 | .
O=C(Cc1cccc(C(F)(F)F)c1)NCC(c1ccco1)N1CCCCC1 (stereo not drawn) | 1 | 89* | -16 | 1 | -4 | 10
COc1ccc2c(c1OC)C(=O)OC2Nc1nc(-c2cccc([N+](=O)[O-])c2)cs1 (stereo not drawn) | 1 | 1 | 5 | 2 | 3 | 15
CC(/C=C1\SC(=S)N(NC(=O)c2ccc(C)cc2)C1=O)=C\c1ccccc1 | 0 | 4 | -1 | 0 | 3 | .
CC(C)(C)c1ccc(C(=O)NNC(=O)C(=O)N2CCCCC2)cc1 | 1 | -6 | 2 | -2 | -2 | .
O=C1C(=O)N(Cc2ccccc2)C(=O)N1CCOc1ccccc1 | 2 | -8 | -1 | 2 | 2 | -11
